# JMJD2C inh: inhibitors of human GASC-1 (JMJD2C) demethylase | Q9H3R0 | GST-JMJD2C(1-420) H3K9me3 demethylation, DELFIA europium | inhibition, % at 2.35 µM | 330,000 tested, 0.069% active | AID 2099;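 active = more than half of a compound's replicate wells show inhibition beyond 50%, single wells judged on their own value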;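 also: signal counts dimethyl H3K9 product captured on neutravidin plate; 0% = median of DMSO wells and 100% = 0.3 times that DMSO median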
# Target sequence (Q9H3R0 1-420 limits assumed): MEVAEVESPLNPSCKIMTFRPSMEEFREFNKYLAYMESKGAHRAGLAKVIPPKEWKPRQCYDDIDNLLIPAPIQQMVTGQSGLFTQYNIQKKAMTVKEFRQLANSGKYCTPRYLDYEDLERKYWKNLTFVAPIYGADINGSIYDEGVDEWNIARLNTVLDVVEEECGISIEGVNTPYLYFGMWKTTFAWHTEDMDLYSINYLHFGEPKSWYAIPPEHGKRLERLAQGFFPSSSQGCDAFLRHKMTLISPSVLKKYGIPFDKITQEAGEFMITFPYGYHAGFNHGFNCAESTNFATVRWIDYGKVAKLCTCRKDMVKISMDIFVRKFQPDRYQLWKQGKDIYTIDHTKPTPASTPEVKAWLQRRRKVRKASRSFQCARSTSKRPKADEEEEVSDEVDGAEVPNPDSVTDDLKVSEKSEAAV
# GRIN3A LBD mod: modulates the human NR3A ligand-binding domain; NR3A LBD differential scanning fluorimetry, Tm shift; 0% = protein alone, 100% = glycine-bound protein; Tm shift relative to glycine control, % at 25 µM; 340,000 tested, 2.5% active;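 active = melting temperature shift of at least 10% of the positive control shift, at one fixed dose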
# Rtt109 Vps75: inhibitors of Candida albicans Rtt109/Vps75 histone acetyltransferase; Q5AAJ8; purified Rtt109/Vps75, ThioGlo CoA-SH fluorescence, 4 h; inhibition, % at 34.9 µM; 330,000 tested, 0.16% active;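 active = inhibition of at least 50% in every replicate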
# T cell modulator: modulates CD8 T cell binding to vesicles; response (vesicle binding), % at 7 µM; 330,000 tested, 0.068% active; 2C CD8+ T cell-vesicle binding, flow cytometry; hits give low values; AID 2052;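 active = response, share of CD8 T cells binding vesicles, and their 90th percentile fluorescence all below set limits, cut at about 80% in these data, passing the limit was not always enough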;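 also: values below 100% mean blocked vesicle binding to the CD8+ T cells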
#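 Read-out – percent CD8+ FL2 mean versus row control · System – murine 2C transgenic CD8+ T lymphocytes · Times – 1.5 h cell–vesicle binding at 37 °C, then 20 min icy labelling · Control set – naked vesicles low, QL9 vesicles with vehicle high · Detection – cytometric PE anti-B7-1 and Alexa647 anti-CD8 signals after 1% paraformaldehyde fixation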
# Starred values were filed as active, the others as inactive; i = inactive; / = not tested or not shown. This is a sample that favours compounds with a hit; in the whole collection about 2.8% have one here.
SMILES,JMJD2C inh,GRIN3A LBD mod,Rtt109 Vps75,T cell modulator
COc1ccc(O)c(/C=N/NC(=O)c2ccc(OCc3cccc(Br)c3)cc2)c1,26,27*,-1,206
COc1cc(/C=N/Nc2nnc3c(n2)[nH]c2ccccc23)ccc1O,3,10,1,528
Cc1cc(C(=O)NNC(=O)c2ccc(F)cc2)c(C)s1,8,-2,7,392
CC(=O)N1CCOc2ccc(S(=O)(=O)NCCc3cccc(C)c3)cc21,4,-3,-4,283
COCc1c(C(=O)N2CCc3ccccc32)oc2ccccc12,4,1,-8,391
CC(=O)Nc1cccc(C(=O)/C=C/c2ccc(N(C)C)cc2)c1,1,18*,-2,601
CCC(C(=O)OCC(=O)Nc1cccc(C(C)=O)c1)c1ccccc1 (stereo not given),-38,3,/,559
O=C(COC(=O)CCc1c[nH]c2ccccc12)Nc1ccc([N+](=O)[O-])cc1,1,35*,4,147
NC(=O)[C@H]1CC2(CC(c3cccc(NC(=O)COc4ccc(Cl)cc4)c3)=NO2)CN1C(=O)C(c1ccccc1)c1ccccc1 (stereo not given in full),7,11*,-3,i
O=C(CSc1nc2ccc(Cl)cc2[nH]1)Nc1ccc2c(c1)CCC2,7,21*,5,76
O=C(Nc1nc2c(s1)CCCC2)C1COc2ccccc2O1 (stereo not given),-1,-2,3,38*
O=S(=O)(Nc1ccc(Br)cn1)c1ccc(Cl)s1,3,0,-4,178
O=C(C[C@H]1C[C@H](C(=O)N2CCCCC2)[C@@]2(CCc3ccccc3)c3[nH]c4ccc(Cl)cc4c3CCN2C1=O)NCc1cccc(C(F)(F)F)c1,/,-2,-4,/
Cc1cc(Nc2ccccc2)nn1C(=O)c1ccc(Cl)cc1,-1,0,0,642
CC(=O)NC(=S)Nc1ccc(-c2nc3ccc(C)cc3s2)cc1,-2,-3,-2,161
CCn1cc(S(=O)(=O)NCCc2ccccc2OC)cn1,-5,11*,-2,158
O=C1CC(N(CCc2ccccc2)C(=S)Nc2cc(Cl)ccc2Cl)C(=O)N1c1c(Cl)cccc1Cl (stereo not given),-2,16*,1,218
COc1ccc(CN2C(=O)[C@@H]3Cc4c([nH]c5ccccc45)C(C)(C)N3C2=O)cc1,14,12*,6,/
O=C(O)c1ccccc1NS(=O)(=O)c1ccc(NN=Cc2cccc(Cl)c2)c([N+](=O)[O-])c1,-7,32*,1,518
CCCCNS(=O)(=O)c1ccc(NC(=O)C2c3ccccc3Oc3ccccc32)cc1,5,19*,-4,i
S=C(Nc1ccc(OCc2ccccc2)cc1)Nc1cccc(Cl)c1Cl,-1,12*,2,i
CN(CC(=O)Nc1c(Cl)cccc1Cl)C(=O)c1cccn1C,-11,0,2,250
CC(=O)c1ccc(NC(=O)CCC(=O)OCC(=O)c2cccc([N+](=O)[O-])c2)cc1,1,62*,-9,228
COc1ccc(NC(=O)Cc2nnc(SCC(=O)Nc3nccs3)n2C)cc1,-3,1,32,178
Cc1[nH]c2ccccc2c1/C=N/NC(=O)c1cccc(S(=O)(=O)Nc2ccccc2Cl)c1,6,24*,5,339
SMILES,JMJD2C inh,GRIN3A LBD mod,Rtt109 Vps75,T cell modulator
Cc1ccc2c(c1C)C(=O)C(=O)N2,/,0,1,/
O=C(/C=C/c1ccccc1)NC(NC(=S)Nc1cc(Cl)ccc1Cl)C(Cl)(Cl)Cl (stereo not given),14,30*,-12,142
CC1CN(c2nc3ccccn3c(=O)c2C=O)CC(C)O1 (stereo not given),1,-1,2,178
COc1ccc2[nH]c3c(c2c1)CCN1C(=O)C(CC(=O)NCc2ccco2)C[C@H](C(=O)N(C(C)C)C(C)C)[C@@]31C (stereo not given in full),/,-1,4,/
NS(=O)(=O)c1ccc(N/N=C/c2ccccc2C(=O)O)c([N+](=O)[O-])c1,27,-1,20,329
Nc1nnc(-c2cn(-c3ccccc3)nc2-c2ccc(Cl)cc2)o1,-17,25*,0,313
Cc1[nH]c2ccccc2c1/C=N/NC(=O)CNC(=O)Cc1ccccc1,1,-4,-1,376
CCc1ccc(NC(=O)CSc2nc3[nH]ncc3c(=O)[nH]2)cc1,-4,-1,-1,220
O=C(O)COc1ccccc1C=NNc1ccc([N+](=O)[O-])cc1S(=O)(=O)Nc1ccc(Cl)cc1,-1,24*,-2,247
COc1ccc(NS(=O)(=O)c2cc(NC(=O)c3nc4nc(C)cc(C)n4n3)ccc2C)cc1,/,12*,12,480
CC1CCN(c2cc(N3CCC(C)CC3)c([N+](=O)[O-])cc2/C=C(\C#N)c2nn(-c3ccccc3)c(N)c2C#N)CC1,4,6,-9,174
CCCc1nc2ccccc2c(C(=O)N(CC)CC(=O)NCc2cccs2)c1CC,/,2,-1,/
Cc1ccc(N2C(=O)C3N=NN(CC(=O)N4N=C(c5ccccc5)CC4c4ccccc4)C3C2=O)cc1 (stereo not given),3,2,1,158
NC(=O)C1(Nc2ccc(Br)cc2)CCCC1,/,-1,0,/
COc1ccc(CCNC(=O)COC(=O)c2cc(S(=O)(=O)N3CCCC3)ccc2O)cc1,/,0,-1,630
COc1cc(NC(=O)c2ccc([N+](=O)[O-])o2)ccc1NC(=O)c1cccs1,-5,24*,-15,255
COc1ccc(S(=O)(=O)N(C)C[C@H]2Oc3ccc(NC(=O)C4CC4)cc3C(=O)N([C@H](C)CO)C[C@@H]2C)cc1,-11,-1,8,337
COc1ccc(NC(=O)Nc2cccc(F)c2)c(OC)c1,-1,5,/,305
O=C1CCN(CCCc2ccccc2)CCN1[C@H](CO)Cc1ccccc1,-8,-1,1,558
Cc1cc(N2CCC(C)CC2)n2ncc(-c3ccccc3)c2n1,-6,13*,3,179
COc1ccc(/C=N/NC(=O)CCCOc2ccc(Cl)cc2Cl)cc1,4,16*,8,268
CN(C(=O)c1cccc(NC(=O)Cc2ccc(NC(=O)C3CCCN(S(=O)(=O)c4cccc([N+](=O)[O-])c4)C3)cc2)c1)C1CCC1 (stereo not given),/,11*,-10,/
COc1ccccc1NC(=O)c1ccc(NS(=O)(=O)c2ccc(F)c(Cl)c2)cc1,9,11*,-1,338
CC1CCN(S(=O)(=O)c2ccc(C(=O)Nc3ncccc3O)cc2)CC1,0,2,3,180
Cc1ccc(Oc2ccc(C(F)(F)F)cc2[N+](=O)[O-])c([N+](=O)[O-])n1,-1,1,-6,i
NC(=NCCc1c[nH]c2ccccc12)NC(=O)c1ccc(Cl)cc1,-10,24*,4,204
COc1ccccc1CNC(=O)c1ccc2ccccc2n1,4,2,4,102
Cc1ccc(S(=O)(=O)N2CCCCC2)cc1C(=O)N1CCCCCC1,0,2,-8,573
